High-throughput results from PubChem BioAssay.
An excerpt weighted towards active compounds, which were near 2.2% of everything screened.
HKDC1 inh = blocks human hexokinase HKDC1 activity; recombinant HKDC1, G6PDH/diaphorase resazurin coupled fluorescence; inhibition, % at 20 µM; hit rate 0.16% among 340,000; AID 493160;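 active means inhibition above about 35% when tested at 20 µM, limit read from the data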;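 further: plate controls were DMSO wells with enzyme for no effect and DMSO wells lacking enzyme for full effect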
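Assay system: recombinant HKDC1 hexokinase; detection: coupled resazurin fluorescence, excitation 525 nm, emission 613 nm; benchmarks: DMSO-plus-enzyme-mix negative control, buffer-substituted positive control; compound dosing: single 20 µM dose; schedule: 90 min at room temperature in dark; also added: glucose plus 1 mM ATP as hexokinase substrates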
PfGluPho inh = PfG6PD (Plasmodium falciparum) enzyme inhibition | PfGluPho enzyme, NADPH resazurin-diaphorase fluorescence | inhibition, % at 20 µM | hit rate 0.78% among 350,000;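 active means inhibition reaching at least a set limit at 20 µM in the primary screen, cut at about 59% in these data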;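 further: 0% = DMSO wells with substrate and 100% = DMSO wells lacking glucose-6-phosphate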
Granule exo inh = lytic granule exocytosis inhibition; TALL-104 LAMP-1 surface exposure, flow cytometry; cells stimulated with thapsigargin and PMA; inhibition, % at 10 µM; hit rate 0.66% among 360,000; AID 651702;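 active means inhibition above about 55%, limit read from the data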
ABHD5 PLIN5 PPI = ABHD5-PLIN5 protein interaction inhibition. hit rate 0.78% among 360,000. Q00G26+Q8WTS1. inhibition, % at 4 µM. Split G. princeps luciferase complementation, luminescence, 4 h;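 active means inhibition above the mean inhibition across every tested compound plus 3 SD, cut at about 22% in these data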;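 further: 0% = DMSO only wells and the 100% control is not disclosed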
Target sequence (Q00G26 whole entry, looked up): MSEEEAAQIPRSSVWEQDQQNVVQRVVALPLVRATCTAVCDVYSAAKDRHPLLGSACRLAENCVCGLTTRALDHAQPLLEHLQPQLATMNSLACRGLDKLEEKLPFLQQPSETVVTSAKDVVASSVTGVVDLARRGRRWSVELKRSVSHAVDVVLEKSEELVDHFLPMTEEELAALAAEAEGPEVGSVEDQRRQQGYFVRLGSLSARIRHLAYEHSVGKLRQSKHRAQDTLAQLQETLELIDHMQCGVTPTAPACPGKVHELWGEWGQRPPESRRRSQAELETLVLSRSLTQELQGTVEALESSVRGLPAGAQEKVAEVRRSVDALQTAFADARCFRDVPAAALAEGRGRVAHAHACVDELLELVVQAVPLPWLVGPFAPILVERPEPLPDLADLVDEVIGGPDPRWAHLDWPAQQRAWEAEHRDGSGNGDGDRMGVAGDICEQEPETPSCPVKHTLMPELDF
Target sequence (Q8WTS1 whole entry, looked up): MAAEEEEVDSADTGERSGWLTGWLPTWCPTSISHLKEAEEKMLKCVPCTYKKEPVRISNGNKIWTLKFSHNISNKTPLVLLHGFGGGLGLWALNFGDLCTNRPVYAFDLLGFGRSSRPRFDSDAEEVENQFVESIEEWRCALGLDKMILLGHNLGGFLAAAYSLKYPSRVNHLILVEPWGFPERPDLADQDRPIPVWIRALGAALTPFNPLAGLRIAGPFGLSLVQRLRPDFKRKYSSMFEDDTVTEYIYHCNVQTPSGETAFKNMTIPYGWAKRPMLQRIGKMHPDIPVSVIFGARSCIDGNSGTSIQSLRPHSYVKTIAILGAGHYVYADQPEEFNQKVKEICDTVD
PfG6PD confirm = confirmation of Plasmodium falciparum G6PD inhibitors; inhibition, % at 20 µM; hit rate 34% among 2,400; recombinant PfGluPho, NADPH-diaphorase-resazurin fluorescence; shares compounds with PfGluPho inh;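 active means inhibition of at least 50% at 20 µM in any single replicate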;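 further: 0% = DMSO with substrate and 100% = DMSO lacking glucose-6-phosphate substrate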
Diaphorase 10uM = counter-screen for P. falciparum G6PD inhibitors: diaphorase inhibitors, oxidizers | AID 504862 | hit rate 39% among 820 | inhibition, % at 20 µM | shares compounds with PfGluPho inh | diaphorase-coupled resazurin reduction, fluorescence, NADPH 10 uM;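 active means average inhibition reaching 50% or more with the compound at 20 µM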;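 further: resorufin red fluorescence formed as diaphorase reduces resazurin using NADPH; 0% = DMSO with enzyme and 100% = DMSO without enzyme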
Diaphorase 30uM = diaphorase inhibition or oxidation at 30 uM NADPH; shares compounds with PfGluPho inh; Diaphorase/resazurin coupled assay, resorufin fluorescence; inhibition, % at 20 µM; hit rate 29% among 820; AID 504863;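 active means inhibition averaging 50% or more, tested at 20 µM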;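 further: 0% = DMSO with enzyme and 100% = DMSO wells lacking diaphorase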
The depositor's hits bear a star; / = no result shown.

SMILES	HKDC1 inh	PfGluPho inh	Granule exo inh	ABHD5 PLIN5 PPI	PfG6PD confirm	others
COc1cc(/C=C/C(=O)Nc2nnc(CC(C)(C)C)s2)cc(OC)c1OC	-19	59*	-2	-2	35
O=c1[nH]c(=O)c2[nH]c(=S)n(-c3ccccc3)c2[nH]1	-6	64*	1	-9	37
COC(=O)c1ccccc1NC(=O)COC(=O)CO/N=C(\C)c1ccc2c(c1)OCO2	5	7	-1	-4	/
COC(=O)c1ccc(O)cc1	-3	2	6	2	/
O/N=C1\CCC\C1=C/c1ccco1	2	17	10	-2	/
Cc1ccc(S(=O)(=O)N2CCCC(c3nc4c(nnn4Cc4ccc5c(c4)OCCO5)c(=O)[nH]3)C2)cc1 (configuration not stated)	10	-22	14	-2	/
CCOC(=O)c1cnc2c(OC)cccc2c1Nc1ccc2c(c1)OCCO2	-2	68*	13	-1	29
O=c1[nH]c(C2CCN(S(=O)(=O)c3ccc(S(=O)(=O)NC4CC4)cc3)CC2)nc2c1nnn2Cc1ccccc1	2	2	4	3	/
CC(C)C(=O)N1CCN(c2ccc(NC(=O)c3ccc4c(c3)OCCO4)cc2Cl)CC1	-5	68*	16	8	29
CC(=O)c1ccc(NC(=O)C2Cc3ccccc3CN2C(=O)c2ccccc2)cc1 (configuration not stated)	-7	68*	-2	-2	37
O=[N+]([O-])c1ccc(Sc2cccc3cccnc23)c2cccnc12	7	94*	11	-2	53*	Diaphorase 10uM=66*;Diaphorase 30uM=46
COc1ccc(-c2nc(C(=O)NCCCN3CCOCC3)cc3c2[nH]c2ccccc23)cc1OC	2	35	12	2	/
CCc1ccc(Oc2nnnn2-c2ccc(C(N)=O)cc2)cc1	-3	-5	0	2	/
Nc1c(C(=O)NCc2ccc3c(c2)OCO3)c2nc3ccccc3nc2n1CCCN1CCOCC1	20	33	12	13	/
O=C(Nc1cccc([N+](=O)[O-])c1)c1ccc2ccccc2c1O	15	78*	-30	2	8
O=C(/C=C/c1ccc(O)cc1)c1ccc(NC2=C(N3CCCCC3)C(=O)c3ccccc3C2=O)cc1	28	71*	-1	1	19
COc1ccc(CNc2nc3ccc(C)cc3s2)c(OC)c1OC	9	-6	0	3	/
O=C(c1cc(-c2ccc(Cl)cc2)n(-c2ccc(Cl)cc2)n1)N1CCOCC1	-4	34	1	2	/
COc1ccc(NC2CCCN(C(=O)c3ccccc3C(F)(F)F)C2)cc1 (configuration not stated)	0	9	1	-2	/
COc1ccccc1-n1c(=O)oc2ccc(Cl)cc2c1=O	0	61*	-2	1	27
C[C@H](CO)N1C[C@H](C)[C@@H](CN(C)S(=O)(=O)c2ccccc2F)Oc2ncc(Br)cc2C1=O	/	-1	-2	3	/
COc1ccc(C(=O)c2c(C(F)(F)F)oc3c2C(=O)c2ccccc2C3=O)cc1	17	76*	25	-12	35*	Diaphorase 10uM=28;Diaphorase 30uM=32
NC(=S)NN=Cc1nccc2c(N)cccc12	/	100*	-4	-27	49
Cc1cc(C)c(S(=O)(=O)c2cccc(Br)c2C)c(Cl)n1	1	69*	14	-11	22
COc1ccc(NC(=O)c2ccc(NC(=O)CN3CCN(c4ccc(O)cc4)CC3)cc2)cc1	9	75*	-3	-1	36
SMILES	HKDC1 inh	PfGluPho inh	Granule exo inh	ABHD5 PLIN5 PPI	PfG6PD confirm	others
O=C(Nc1sc2c(c1C(=O)O)CCCCC2)c1ccccc1F	-4	62*	0	3	40
CC1(OC(=O)CCc2ccccc2)C(=O)C=C2C=C(c3ccc(C#N)cc3)N(C3CCCCC3)C=C2C1=O (configuration not stated)	21	75*	2	-24	26
CCNC(=S)N/N=C/c1cccc(OCc2c(F)cccc2Cl)c1	-3	60*	-3	-3	-22
CN(C)C(=O)CNC(=O)CN1C(=O)NC2(CCCc3sccc32)C1=O (configuration not stated)	-2	9	-16	8	/
COc1cc(NC(=O)c2ccc(Cl)cc2Cl)ccc1NC(=O)c1cccs1	-4	-6	-1	-2	/
NC(CO)(CO)COCc1ccccc1	-1	4	-3	-1	/
Oc1c(Cl)cc(Cl)c2c1NCCC2	10	78*	31	-10	37
